Source: ChEMBL document CHEMBL3351896, “Small Molecule that Reverses Dexamethasone Resistance in T-cell Acute Lymphoblastic Leukemia (T-ALL)” (ACS Med Chem Lett, 2014)
Active and inactive are the calls of the source. The rule behind the calls is not given here.

What was measured:
Assay type in all cases: functional, cell-based
CUTLL1 [1] = assay: Effect on GGNBP2 gene expression in human CUTLL1 cells in presence of 1 uM dexamethasone at 30 uM after 24 hrs by microarray method
Method in brief: (§1)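 CUTLL1 T-ALL cells exposed 24 h to vehicle (DMSO), dexamethasone alone (1 μM), test agent alone (30 μM), or dexamethasone (1 μM) plus test agent (30 μM), in triplicate. Expression profiled by microarray. Leading-edge genes from GSEA were compared between the dexamethasone-plus-agent and dexamethasone-alone groups, using glucocorticoid-regulated gene sets from ALL patients on glucocorticoid therapy.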

CUTLL1 [2] = assay: Effect on NHP2 gene expression in human CUTLL1 cells in absence of 1 uM dexamethasone at 30 uM after 24 hrs by microarray method; method in brief: as §1
CUTLL1 [3] = assay: Effect on TWISTNB gene expression in human CUTLL1 cells in presence of 1 uM dexamethasone at 30 uM after 24 hrs by microarray method
Method in brief: (§2)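 Human CUTLL1 T-ALL cells exposed for 24 h to vehicle (DMSO), dexamethasone alone (1 μM), test compound alone (30 μM), or dexamethasone 1 μM plus compound 30 μM, each in triplicate. Expression profiled by microarray. Glucocorticoid-regulated gene sets from ALL patients on glucocorticoid therapy scored by GSEA. Leading-edge genes compared between the combination and dexamethasone alone.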

CUTLL1 [4] = assay: Effect on HELLS gene expression in human CUTLL1 cells in presence of 1 uM dexamethasone at 30 uM after 24 hrs by microarray method; method in brief: as §1
CUTLL1 [5] = assay: Effect on POLE3 gene expression in human CUTLL1 cells in presence of 1 uM dexamethasone at 30 uM after 24 hrs by microarray method; method in brief: as §2
CUTLL1 [6] = assay: Growth inhibition of human CUTLL1 cells at 12.5 to 50 uM in presence of 1 uM dexamethasone and 1 uM […] and glucocorticoid receptor antagonist RU486 after 48 hrs by alamar blue assay
Method in brief: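 CUTLL1 cells treated for 48 h with compound, with or without dexamethasone 1 μM and RU486 1 μM. Growth inhibition read out by alamar blue.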

CUTLL1 [7] = assay: Effect on ATAD2 gene expression in human CUTLL1 cells in absence of 1 uM dexamethasone at 30 uM after 24 hrs by microarray method; method in brief: as §1
CUTLL1 [8] = assay: Effect on NXT1 gene expression in human CUTLL1 cells in presence of 1 uM dexamethasone at 30 uM after 24 hrs by microarray method; method in brief: as §1
CUTLL1 [9] = assay: Effect on TIFA gene expression in human CUTLL1 cells in absence of 1 uM dexamethasone at 30 uM after 24 hrs by microarray method; method in brief: as §2
CUTLL1 [10] = assay: Effect on BTG1 gene expression in human CUTLL1 cells in absence of 1 uM dexamethasone at 30 uM after 24 hrs by microarray method; method in brief: as §1
CUTLL1 [11] = assay: Growth inhibition of human CUTLL1 cells with low GR expression levels at 50 uM after 48 hrs by alamar blue assay
Method in brief: (§3)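 Human CUTLL1 T-ALL cells engineered to express high (overexpressed) or low (knockdown) glucocorticoid receptor levels. Exposed to compound alone or with 1 μM dexamethasone. Alamar blue growth inhibition read after 48 h.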

CUTLL1 [12] = assay: Effect on SMAP2 gene expression in human CUTLL1 cells in presence of 1 uM dexamethasone at 30 uM after 24 hrs by microarray method; method in brief: as §2
CUTLL1 [13] = assay: Effect on TSC22D3 gene expression in human CUTLL1 cells in absence of 1 uM dexamethasone at 30 uM after 24 hrs by microarray method; method in brief: as §2
CUTLL1 [14] = assay: Effect on LILRB3 gene expression in human CUTLL1 cells in presence of 1 uM dexamethasone at 30 uM after 24 hrs by microarray method; method in brief: as §1
CUTLL1 [15] = assay: Effect on PFAS gene expression in human CUTLL1 cells in absence of 1 uM dexamethasone at 30 uM after 24 hrs by microarray method; method in brief: as §2
CUTLL1 [16] = assay: Effect on PFAS gene expression in human CUTLL1 cells in presence of 1 uM dexamethasone at 30 uM after 24 hrs by microarray method; method in brief: as §2
CUTLL1 [17] = assay: Effect on GINS2 gene expression in human CUTLL1 cells in presence of 1 uM dexamethasone at 30 uM after 24 hrs by microarray method; method in brief: as §1
CUTLL1 [18] = assay: Effect on BYSL gene expression in human CUTLL1 cells in presence of 1 uM dexamethasone at 30 uM after 24 hrs by microarray method; method in brief: as §1
CUTLL1 [19] = assay: Increase in GR expression in human CUTLL1 cells at 25 to 50 uM in presence of 1 uM dexamethasone after 24 hrs by Western blotting method
Method in brief: (§4)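 CUTLL1 cells exposed to compound (25 or 50 μM) alone, with 1 μM dexamethasone, or with dexamethasone plus 1 μM RU486, for 6 or 24 h. GR measured as protein by Western blot and as transcript by RT-qPCR.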

CUTLL1 [20] = assay: Effect on E2F7 gene expression in human CUTLL1 cells in presence of 1 uM dexamethasone at 30 uM after 24 hrs by microarray method; method in brief: as §1
CUTLL1 [21] = assay: Effect on TIPIN gene expression in human CUTLL1 cells in presence of 1 uM dexamethasone at 30 uM after 24 hrs by microarray method; method in brief: as §2
CUTLL1 [22] = assay: Effect on TK1 gene expression in human CUTLL1 cells in presence of 1 uM dexamethasone at 30 uM after 24 hrs by microarray method; method in brief: as §2
CUTLL1 [23] = assay: Growth inhibition of human CUTLL1 cells at 50 uM in presence of erastin after 48 hrs by alamar blue assay
CUTLL1 [24] = assay: Effect on MCM10 gene expression in human CUTLL1 cells in presence of 1 uM dexamethasone at 30 uM after 24 hrs by microarray method; method in brief: as §1
CUTLL1 [25] = assay: Increase in GR expression in human CUTLL1 cells at 25 to 50 uM in presence of 1 uM dexamethasone and 1 uM […] and glucocorticoid receptor antagonist RU486 after 24 hrs by RT-qPCR method; method in brief: as §4
CUTLL1 [26] = assay: Growth inhibition of human CUTLL1 cells at 50 uM in presence of deferoxamine after 48 hrs by alamar blue assay
CUTLL1 [27] = assay: Increase in GR expression in human CUTLL1 cells at 25 to 50 uM in presence of 1 uM dexamethasone and 1 uM […] and glucocorticoid receptor antagonist RU486 after 24 hrs by Western blotting method; method in brief: as §4
CUTLL1 [28] = assay: Potentiation of dexamethasone-induced cytotoxicity against human CUTLL1 cells with high GR expression levels at 50 uM after 48 hrs by alamar blue assay; method in brief: as §3
CUTLL1 [29] = assay: Increase in GR expression in human CUTLL1 cells at 25 to 50 uM in presence of 1 uM dexamethasone after 24 hrs by RT-qPCR method; method in brief: as §4
CUTLL1 [30] = assay: Effect on FKBP5 gene expression in human CUTLL1 cells in presence of 1 uM dexamethasone at 30 uM after 24 hrs by microarray method; method in brief: as §1
CUTLL1 [31] = assay: Effect on SKP2 gene expression in human CUTLL1 cells in absence of 1 uM dexamethasone at 30 uM after 24 hrs by microarray method; method in brief: as §2
CUTLL1 [32] = assay: Effect on MCM4 gene expression in human CUTLL1 cells in absence of 1 uM dexamethasone at 30 uM after 24 hrs by microarray method; method in brief: as §1

Question: Which Activity (CUTLL1 [1]) does the source give for `Nc1ncc(-c2ccncc2)c(C2CC2)n1` here?
Answer: Its Activity is “Active”.

Question: What about the Activity (CUTLL1 [2]) of the same compound?
Answer: Its Activity is “inactive”.

Question: What about the Activity (CUTLL1 [3]) of the same compound?
Answer: The Activity was “Active”.

Question: What about the Activity (CUTLL1 [4]) of the same compound?
Answer: The Activity was “Active”.

Question: And the Activity (CUTLL1 [5])?
Answer: Its Activity is “Active”.

Question: And the “growth inhibition (GI)” value (CUTLL1 [6])?
Answer: The value was “inactive”.

Question: What about the Activity (CUTLL1 [7]) of the same compound?
Answer: Its Activity is “inactive”.

Question: And the Activity (CUTLL1 [8])?
Answer: The Activity was “Active”.

Question: What about the Activity (CUTLL1 [9]) of the same compound?
Answer: The Activity was “inactive”.

Question: What about the Activity (CUTLL1 [10]) of the same compound?
Answer: The Activity was “inactive”.

Question: And the “growth inhibition (GI)” value (CUTLL1 [11])?
Answer: The value was “inactive”.

Question: And the Activity (CUTLL1 [12])?
Answer: Its Activity is “Active”.

Question: And the Activity (CUTLL1 [13])?
Answer: The Activity was “inactive”.

Question: And the Activity (CUTLL1 [14])?
Answer: Its Activity is “Active”.

Question: What about the Activity (CUTLL1 [15]) of the same compound?
Answer: The Activity was “inactive”.

Question: And the Activity (CUTLL1 [16])?
Answer: The Activity was “Active”.

Question: And the Activity (CUTLL1 [17])?
Answer: Its Activity is “Active”.

Question: And the Activity (CUTLL1 [18])?
Answer: The Activity was “Active”.

Question: What about the Activity (CUTLL1 [19]) of the same compound?
Answer: Its Activity is “Active”.

Question: What about the Activity (CUTLL1 [20]) of the same compound?
Answer: Its Activity is “Active”.

Question: What about the Activity (CUTLL1 [21]) of the same compound?
Answer: The Activity was “Active”.

Question: What about the Activity (CUTLL1 [22]) of the same compound?
Answer: The Activity was “Active”.

Question: What about the “growth inhibition (GI)” value (CUTLL1 [23]) of the same compound?
Answer: The value was “inactive”.

Question: And the Activity (CUTLL1 [24])?
Answer: The Activity was “Active”.

Question: And the Activity (CUTLL1 [25])?
Answer: The Activity was “inactive”.

Question: And the “growth inhibition (GI)” value (CUTLL1 [26])?
Answer: The value was “inactive”.

Question: What about the Activity (CUTLL1 [27]) of the same compound?
Answer: Its Activity is “inactive”.

Question: And the Activity (CUTLL1 [28])?
Answer: Its Activity is “Active”.

Question: And the Activity (CUTLL1 [29])?
Answer: Its Activity is “Active”.

Question: What about the Activity (CUTLL1 [30]) of the same compound?
Answer: The Activity was “Active”.

Question: What about the Activity (CUTLL1 [31]) of the same compound?
Answer: The Activity was “inactive”.

Question: What about the Activity (CUTLL1 [32]) of the same compound?
Answer: Its Activity is “inactive”.
